As a reminder, the IC50 is the point on the concentration scale where inhibition reaches its midpoint. Read a low IC50 as inhibition by little substance.

This test concerns A-431. The test is described as follows: Antiproliferative activity against human A431 cells after 48 hrs by MTT assay. In kind it is functional, cell-based. Particulars: A-431, 48 h. The procedure, abridged:
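Cells in complete medium seeded into 96-well plates, preincubated 24 h at 37 °C, 5% CO₂ before cytotoxicity assessment; absorbance read at 570 nm on plate reader.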

As to `O=c1[nH]cc(F)c(=O)[nH]1` [FLUOROURACIL], the IC50 came to 18 nM.

Source of the values: ChEMBL document CHEMBL1154155, “Novel 2,4,5-trisubstituted oxazole derivatives: synthesis and antiproliferative activity” (Eur J Med Chem, 2009).
